# Assays:
# Type in all cases: functional, cell-based
# A549 = assay: Cytotoxicity against human A549 cells after 72 hrs by alamar blue assay; conditions: A549, 72 h
# Outline: (§1)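 Cells seeded at 800–1000 per well (20–25 cells/µL) and left overnight to attach. Compounds were diluted serially from 10 mM DMSO stocks and tested at 8 final concentrations, 50 to 0.39 µM, in triplicate for 72 h. Vehicle control was 0.5% DMSO. Alamar blue was added to 10% final and fluorescence read after 4 h (ex 530, em 560 nm). Viability was expressed as percent of vehicle, and IC50 taken as 50% kill versus control.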
# NCI-H157 = assay: Cytotoxicity against human NCI-H157 cells after 72 hrs by alamar blue assay; conditions: NCI-H157, 72 h; outline: as §1
# NCI-H460 = assay: Cytotoxicity against human H460 cells after 72 hrs by alamar blue assay; conditions: NCI-H460, 72 h; outline: as §1
# NCI-H1792 = assay: Cytotoxicity against human NCI-H1792 cells after 72 hrs by alamar blue assay; conditions: NCI-H1792, 72 h; outline: as §1
# [1] = Cytotoxicity against human H266 cells after 72 hrs by alamar blue assay; conditions: H266, 72 h; outline: as §1
# HOP-62 = assay: Cytotoxicity against human HOP62 cells after 72 hrs by alamar blue assay; conditions: HOP-62, 72 h; outline: as §1
# NCI-H1299 = assay: Cytotoxicity against human NCI-H1299 cells after 72 hrs by alamar blue assay; conditions: NCI-H1299, 72 h; outline: as §1
# [2] = Cytotoxicity against human 292G cells after 72 hrs by alamar blue assay; outline: as §1
# Calu-1 = assay: Cytotoxicity against human Calu1 cells after 72 hrs by alamar blue assay; conditions: Calu-1, 72 h; outline: as §1
# LOX IMVI = assay: Cytotoxicity against human LOXIMVI cells after 72 hrs by alamar blue assay; outline: as §1
# M14 = assay: Cytotoxicity against human M14 cells after 72 hrs by alamar blue assay; conditions: M14, 72 h; outline: as §1
# HeLa = assay: Cytotoxicity against human HeLa cells after 72 hrs by alamar blue assay; outline: as §1
# [3] = Cytotoxicity against human M4E cells after 72 hrs by alamar blue assay; outline: as §1
# [4] = Cytotoxicity against human SKBR cells after 72 hrs by alamar blue assay; outline: as §1
SMILES,IC50 (A549) [µM],IC50 (NCI-H157) [µM],IC50 (NCI-H460) [µM],IC50 (NCI-H1792) [µM],IC50 [1] [µM],IC50 (HOP-62) [µM],IC50 (NCI-H1299) [µM],IC50 [2] [µM],IC50 (Calu-1) [µM],IC50 (LOX IMVI) [µM],IC50 (M14) [µM],IC50 (HeLa) [µM],IC50 [3] [µM],IC50 [4] [µM]
COc1cc(/C=C/C(=O)OCCCO[N+](=O)[O-])ccc1OCCCO[N+](=O)[O-],15.8,> 50,> 50,> 50,> 50,> 50,> 50,> 50,1.42,> 50,> 50,3.62,> 50,> 50
CCCCCOC(=O)/C=C/c1ccc(O)c(OC)c1,> 50,> 50,> 50,> 50,> 50,> 50,> 50,> 50,> 50,> 50,> 50,> 50,> 50,> 50
COc1cc(/C=C/C(=O)Oc2cccc(OCc3c(-c4ccccc4)no[n+]3[O-])c2)ccc1O,0.72,24.7,11.6,> 50,> 50,> 50,> 50,> 50,> 50,49.4,> 50,> 50,44.6,14.2
COc1cc(/C=C/C(=O)Oc2ccc(OCc3c(-c4ccccc4)no[n+]3[O-])cc2)ccc1O,3.39,43.1,15.8,8.15,> 50,30.4,28.5,31,28.8,> 50,> 50,12.1,> 50,11
O=C(/C=C/c1ccc(O)c(O)c1)OC/C=C/CO[N+](=O)[O-],0.4,1.36,2.9,0.41,10.3,4.65,0.41,7.95,0.42,0.43,1.49,0.4,4.31,0.41
COc1cc(/C=C/C(=O)OCC(C)C)ccc1O,34.6,28.3,> 50,> 50,35.7,> 50,38,> 50,> 50,> 50,> 50,28.7,> 50,44.8
COc1cc(/C=C/C(=O)OCCCCO[N+](=O)[O-])ccc1O,8.82,12.9,19.5,20.8,24.8,13.1,4.51,28.4,30.1,20.4,32.5,6.35,20.3,8.92
COc1cc(/C=C/C(=O)OCCCCO[N+](=O)[O-])ccc1OCCCCO[N+](=O)[O-],> 50,> 50,> 50,> 50,> 50,> 50,> 50,> 50,> 50,> 50,> 50,0.74,> 50,> 50
COc1cc(/C=C/C(=O)OCCCCCCO[N+](=O)[O-])ccc1OCCCCCCO[N+](=O)[O-],> 50,> 50,> 50,> 50,> 50,> 50,> 50,> 50,27.8,> 50,> 50,> 50,> 50,> 50
O=C(/C=C/c1ccc(O)c(O)c1)OCCCCO[N+](=O)[O-],22.6,5.19,3.52,15.4,23.3,10,3.14,16.7,21.7,> 50,19.9,2.25,17.5,4.55
COc1cc(/C=C/C(=O)OCCCCCCO[N+](=O)[O-])ccc1O,37.4,32.1,> 50,48.7,> 50,> 50,> 50,> 50,> 50,> 50,> 50,16.3,> 50,15.2
O=C(/C=C/c1ccc(OCCCCCCO[N+](=O)[O-])c(O)c1)OCCCCCCO[N+](=O)[O-],> 50,> 50,> 50,> 50,> 50,> 50,> 50,> 50,> 50,> 50,> 50,1.35,> 50,39.7
COc1cc(/C=C/C(=O)OCCCCOc2no[n+]([O-])c2S(=O)(=O)c2ccccc2)ccc1O,0.4,0.42,0.45,0.42,0.4,0.41,0.42,1.93,0.41,0.44,0.4,0.46,0.84,0.42
COc1cc(/C=C/C(=O)OCCOc2no[n+]([O-])c2S(=O)(=O)c2ccccc2)ccc1O,> 50,> 50,> 50,> 50,> 50,> 50,> 50,> 50,> 50,> 50,> 50,> 50,> 50,> 50
CCCOC(=O)/C=C/c1ccc(O)c(O)c1,4.39,7.16,7.01,22.1,34.4,7.81,5.85,7.58,17.7,7.5,13.5,1.51,12.4,3.87
COc1cc(/C=C/C(=O)OCCCO[N+](=O)[O-])ccc1O,13.2,20.5,29,28.5,44,19.4,28.3,39.4,> 50,29.5,42.6,6.7,18.4,17.2
CCOC(=O)/C=C/c1ccc(O)c(O)c1 [ETHYL CAFFEATE],7.22,7.62,13.1,18.4,> 50,12.5,4.93,5.25,17.2,6.21,9.82,1.96,11.2,4.16
COc1cc(/C=C/C(=O)OC(C)CCOc2no[n+]([O-])c2S(=O)(=O)c2ccccc2)ccc1O (stereo not given),0.42,0.41,0.42,0.4,0.43,0.42,0.41,1.77,0.45,0.41,0.41,0.4,1.18,0.4
CCCCOC(=O)/C=C/c1ccc(O)c(OC)c1,8.23,9.03,19.4,15,18.3,14.9,8.23,22.9,17.2,19.3,18.1,10.3,15,13.2
COc1cc(/C=C/C(=O)OCc2cccc(OCc3c(-c4ccccc4)no[n+]3[O-])c2)ccc1O,> 50,> 50,29.4,> 50,> 50,> 50,> 50,> 50,> 50,> 50,> 50,5.64,> 50,4.18

# From ChEMBL document CHEMBL2086326, “Biological activity evaluation and structure-activity relationships analysis of ferulic acid and caffeic acid derivatives for anticancer” (Bioorg Med Chem Lett, 2012)
